# System: Fibroblast
# Test: Multiplex assay against human fibroblast
# Format: toxicity, cell-based
# In short: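 With compound added, live cells were imaged on a CQ1 microscope at 37°C and 5% CO2; staining with Hoechst33342, BioTracker Green Microtubule Cytoskeleton Dye, MitoTracker Red and Annexin V Alexa Fluor 680 had been done at seeding. The CellPathfinder machine-learning gating scheme split cells into Hoechst high-intensity objects or normal cells, normal cells into healthy, pyknosed or fragmented nuclei, and pyknosed cells into mitotic or apoptotic. The tubulin, mitochondrial-mass and membrane-permeability phenotypes are per cents of healthy-nucleus cells.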
# [1] = 12 h, 1 µM, compound concentration 1 uM, replicate 1
# [2] = 12 h, 1 µM, compound concentration 1 uM, replicate 2
# [3] = 12 h, 10 µM, compound concentration 10 uM, replicate 1
# [4] = 12 h, 10 µM, compound concentration 10 uM, replicate 2
# [5] = 24 h, 1 µM, compound concentration 1 uM, replicate 1
# [6] = 24 h, 1 µM, compound concentration 1 uM, replicate 2
# [7] = 24 h, 10 µM, compound concentration 10 uM, replicate 1
# [8] = 24 h, 10 µM, compound concentration 10 uM, replicate 2
# [9] = 48 h, 1 µM, compound concentration 1 uM, replicate 1
# [10] = 48 h, 1 µM, compound concentration 1 uM, replicate 2
# [11] = 48 h, 10 µM, compound concentration 10 uM, replicate 1
# [12] = 48 h, 10 µM, compound concentration 10 uM, replicate 2
smiles,measurement,setting,value
CN(C)C(=O)Cn1cc(-c2ccc(-c3cncc4ccccc34)cc2)cn1,Population Apoptotic (%),[1],47%
same,Population Fragmented Nuclei (%),[1],10%
same,Population Healthy Nuclei (%),[1],72%
same,Population Hoechst High Intensity Objects (%),[1],0%
same,Population Membrane Permeable-Phenotype (%),[1],0%
same,Population Mitochondria Different-Phenotype (%),[1],5%
same,Population Mitotic Cells (%),[1],52%
same,Population Normal (%),[1],100%
same,Population Pyknosed Nuclei (%),[1],16%
same,Population Tubulin-Different-Phenotype (%),[1],31%
same,Total Cell Count,[1],139
same,Population Apoptotic (%),[2],32%
same,Population Fragmented Nuclei (%),[2],33%
same,Population Healthy Nuclei (%),[2],46%
same,Population Hoechst High Intensity Objects (%),[2],5%
same,Population Membrane Permeable-Phenotype (%),[2],5%
same,Population Mitochondria Different-Phenotype (%),[2],2%
same,Population Mitotic Cells (%),[2],67%
same,Population Normal (%),[2],94%
same,Population Pyknosed Nuclei (%),[2],20%
same,Population Tubulin-Different-Phenotype (%),[2],54%
same,Total Cell Count,[2],161
same,Population Apoptotic (%),[3],33%
same,Population Fragmented Nuclei (%),[3],13%
same,Population Healthy Nuclei (%),[3],69%
same,Population Hoechst High Intensity Objects (%),[3],4%
same,Population Membrane Permeable-Phenotype (%),[3],1%
same,Population Mitochondria Different-Phenotype (%),[3],12%
same,Population Mitotic Cells (%),[3],66%
same,Population Normal (%),[3],95%
same,Population Pyknosed Nuclei (%),[3],16%
same,Population Tubulin-Different-Phenotype (%),[3],52%
same,Total Cell Count,[3],113
same,Population Fragmented Nuclei (%),[4],40%
same,Population Healthy Nuclei (%),[4],42%
same,Population Hoechst High Intensity Objects (%),[4],9%
same,Population Membrane Permeable-Phenotype (%),[4],18%
same,Population Mitochondria Different-Phenotype (%),[4],5%
same,Population Normal (%),[4],90%
same,Population Tubulin-Different-Phenotype (%),[4],81%
same,Total Cell Count,[4],98
same,Population Apoptotic (%),[5],47%
same,Population Fragmented Nuclei (%),[5],12%
same,Population Healthy Nuclei (%),[5],73%
same,Population Hoechst High Intensity Objects (%),[5],5%
same,Population Membrane Permeable-Phenotype (%),[5],0%
same,Population Mitochondria Different-Phenotype (%),[5],3%
same,Population Mitotic Cells (%),[5],52%
same,Population Normal (%),[5],94%
same,Population Pyknosed Nuclei (%),[5],14%
same,Population Tubulin-Different-Phenotype (%),[5],37%
same,Total Cell Count,[5],137
same,Population Apoptotic (%),[6],48%
same,Population Fragmented Nuclei (%),[6],40%
same,Population Healthy Nuclei (%),[6],38%
same,Population Membrane Permeable-Phenotype (%),[6],7%
same,Population Mitochondria Different-Phenotype (%),[6],5%
same,Population Mitotic Cells (%),[6],51%
same,Population Pyknosed Nuclei (%),[6],20%
same,Population Tubulin-Different-Phenotype (%),[6],61%
same,Total Cell Count,[6],156
same,Population Apoptotic (%),[7],50%
same,Population Fragmented Nuclei (%),[7],20%
same,Population Healthy Nuclei (%),[7],62%
same,Population Hoechst High Intensity Objects (%),[7],8%
same,Population Membrane Permeable-Phenotype (%),[7],0%
same,Population Mitochondria Different-Phenotype (%),[7],12%
same,Population Mitotic Cells (%),[7],50%
same,Population Normal (%),[7],91%
same,Population Pyknosed Nuclei (%),[7],17%
same,Population Tubulin-Different-Phenotype (%),[7],59%
same,Total Cell Count,[7],113
same,Population Apoptotic (%),[8],41%
same,Population Fragmented Nuclei (%),[8],41%
same,Population Healthy Nuclei (%),[8],43%
same,Population Hoechst High Intensity Objects (%),[8],5%
same,Population Membrane Permeable-Phenotype (%),[8],11%
same,Population Mitochondria Different-Phenotype (%),[8],8%
same,Population Mitotic Cells (%),[8],58%
same,Population Normal (%),[8],94%
same,Population Pyknosed Nuclei (%),[8],15%
same,Population Tubulin-Different-Phenotype (%),[8],85%
same,Total Cell Count,[8],85
same,Population Apoptotic (%),[9],76%
same,Population Fragmented Nuclei (%),[9],21%
same,Population Healthy Nuclei (%),[9],65%
same,Population Hoechst High Intensity Objects (%),[9],6%
same,Population Membrane Permeable-Phenotype (%),[9],3%
same,Population Mitochondria Different-Phenotype (%),[9],8%
same,Population Mitotic Cells (%),[9],23%
same,Population Normal (%),[9],93%
same,Population Pyknosed Nuclei (%),[9],12%
same,Population Tubulin-Different-Phenotype (%),[9],57%
same,Total Cell Count,[9],144
same,Population Apoptotic (%),[10],44%
same,Population Fragmented Nuclei (%),[10],36%
same,Population Healthy Nuclei (%),[10],40%
same,Population Hoechst High Intensity Objects (%),[10],7%
same,Population Membrane Permeable-Phenotype (%),[10],5%
same,Population Mitochondria Different-Phenotype (%),[10],7%
same,Population Mitotic Cells (%),[10],55%
same,Population Normal (%),[10],92%
same,Population Pyknosed Nuclei (%),[10],22%
same,Population Tubulin-Different-Phenotype (%),[10],77%
same,Total Cell Count,[10],141
same,Population Apoptotic (%),[11],72%
same,Population Fragmented Nuclei (%),[11],24%
same,Population Healthy Nuclei (%),[11],54%
same,Population Hoechst High Intensity Objects (%),[11],9%
same,Population Membrane Permeable-Phenotype (%),[11],0%
same,Population Mitochondria Different-Phenotype (%),[11],20%
same,Population Mitotic Cells (%),[11],27%
same,Population Normal (%),[11],90%
same,Population Pyknosed Nuclei (%),[11],20%
same,Population Tubulin-Different-Phenotype (%),[11],55%
same,Total Cell Count,[11],117
same,Population Apoptotic (%),[12],12%
same,Population Fragmented Nuclei (%),[12],47%
same,Population Healthy Nuclei (%),[12],44%
same,Population Hoechst High Intensity Objects (%),[12],0%
same,Population Membrane Permeable-Phenotype (%),[12],8%
same,Population Mitochondria Different-Phenotype (%),[12],13%
same,Population Mitotic Cells (%),[12],87%
same,Population Normal (%),[12],99%
same,Population Pyknosed Nuclei (%),[12],7%
same,Population Tubulin-Different-Phenotype (%),[12],73%
same,Total Cell Count,[12],102
